From ChEMBL document CHEMBL4513216, “Probing the Open Global Health Chemical Diversity Library for Multistage-Active Starting Points for Next-Generation Antimalarials” (ACS Infect Dis, 2020)

Experiment: Toxicity liver stage against HepG2, at 10uM
Assay type: cell-based
Design: test concentration 10 uM, cell line HepG2-A16-CD81EGFP
Details: human, HepG2-A16-CD81EGFP cells; read-out: INHIBITION
Procedure, shortened: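 Uninfected HepG2-A16-CD81EGFP cells, 3 × 10^3 per well, 1536-well, plated on prespotted compound at 10 μM final, parasite-free screening media added to match infected plates; puromycin 10 μM positive, DMSO 0.5% negative; run in parallel with 48 h PbLuc assay at 37 °C, 5% CO2; viability by CellTiter-Glo luminescence, normalized to controls.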

SMILES | cytotoxicity at 10 µM [%]
[O-][S+](CCN1CCc2[nH]nc(C(F)(F)F)c2C1)c1ccccc1 (stereo unspecified) | -9.92
CC(C)n1ccc(C(=O)N2CCCC(n3cncn3)C2)n1 (stereo unspecified) | -0.312
Cc1cccc(OCCC(=O)N2CCN(CC(=O)NC3CC3)CC2)c1C | 2.22
CCN(c1ccsc1C(=O)N1CCSCC1)S(=O)(=O)c1ccccc1 | 8.24
O=C(NC[C@H]1OC[C@@H](NC2COC2)[C@@H]1O)Nc1ccccc1 | 4.43
CCc1nnc(CN2CCC(N3CCN(CC)C3=O)CC2)o1 | 1.52
CC(=O)N(C)c1nc(CN2CCCC2Cn2cncn2)cs1 (stereo unspecified) | -1.01
CN1CC2(CCCN(c3cnccn3)C2)OC1=O (stereo unspecified) | -43.2
O=C(NCCC1CCCCO1)c1coc(COc2ccc(F)cc2)n1 (stereo unspecified) | 1.1
COc1ccccc1S(=O)(=O)Nc1ccc2c(C(=O)O)c[nH]c2c1 | -11.1
c1ccc2sc(N3CCCN(c4ncnc5c4CCNC5)CC3)nc2c1 | 31.2
Cc1nc2cc(O)nn2c(C)c1CCC(=O)N(C)Cc1ccccc1 | -141
OC1CCN(CCCNc2nccc(C3CCCC3)n2)CC1 | -1.81
CC(C)NC(=O)N1Cc2nccn2CC(COc2cccnc2)C1 (stereo unspecified) | 7.77
CN(C)c1cc(C(=O)N2CCCC(n3cccn3)C2)ccn1 (stereo unspecified) | -0.781
CC(C)N(C)Cc1cncc2c1CCN(Cc1cccs1)C2 | -112
O=C(NCC1CCS(=O)(=O)C1)N1CCN(c2cnccn2)CC1 (stereo unspecified) | -7.21
Cc1nc(C)n(CC2CCCCN2CCCC#N)n1 (stereo unspecified) | 6.73
CC(C)N(Cc1ccc(Cl)c(Cl)c1)C(=O)Cn1cncn1 | 4.19
Cc1ccsc1CNC(=O)c1ccc2c(c1)CCC(=O)N2 | 4.91
CCOC(=O)C1CC2(CCCC2)N2CCC(=O)N12 (stereo unspecified) | 1.53
O=C(c1sccc1-n1cnnn1)N1CCCCC1 | 6.56
O=C1CN(C(=O)CNC(CC(F)(F)F)c2ccc(F)cc2)CCN1 (stereo unspecified) | 10.4

SMILES | cytotoxicity at 10 µM [%]
O=C(NCCc1ccncc1)[C@H]1CC[C@@H]2[C@@H](CCN2CC2CC2)O1 | 0.545
CC(C)Cc1cc(NC(=O)c2ccccc2F)n(C)n1 | -6.48
Cc1csc(CCNC(=O)N2CCC(n3cccc3)CC2)n1 | 3.98
CCN1C(=O)CC(N(C)Cc2nc3ccccc3c(=O)[nH]2)C1=O (stereo unspecified) | 2.06
CN1[C@@H](C(=O)NCC2CC2)C[C@@H]2CN(c3ncccn3)C[C@@H]21 | 9.85
COc1cc(CNC(=O)Nc2cc(C(F)(F)F)c[nH]c2=O)ccn1 | 1.53
CNC(=O)[C@@H]1C[C@@H](NC(=O)CSc2ccccc2)CN1C1CCOCC1 | 2.14
c1csc(N2CCCN(Cc3nc(C4CC4)no3)CC2)n1 | -9.68
C=C(C)CN(CC)Cc1nc(C(C)(C)C)no1 | -4.57
CCN(C(=O)Nc1nccs1)C(C)c1cccc(O)c1 (stereo unspecified) | -2.11
O=C(NC[C@]12COC[C@H]1CN(Cc1ccncc1)C2)c1ccco1 | 8.75
CC(C)C(Sc1nccn1C1CC1)C(=O)NCc1cccnc1 (stereo unspecified) | -5.83
CCN(Cc1ccc2c(c1)OCCO2)C(=O)NC(C)Cn1ccnc1 (stereo unspecified) | -2.79
CN(C)C(=O)CCC(=O)NCc1cccnc1-n1cnc2ccccc21 | -3.97
c1ccc(N2CC[C@@H]3CN(Cc4ccncc4)CCO[C@@H]3C2)cc1 | 9.49
Cc1ccc(CN2CCOC3(COCCN(Cc4ccncc4)C3)C2)o1 (stereo unspecified) | -109
O=C(c1cccc(F)c1)N1C[C@@H](CN2CCCCC2)[C@@H](CO)C1 | 3.78
O=C(NCCc1noc(-c2ccccn2)n1)NCC1CCCC1 | 0.321
CN1C(=O)CCC12CCC(NC(=O)NCc1cccnc1)CC2 (stereo unspecified) | -99.8
N#CCCN(Cc1ccco1)C(=O)CCCc1ccccc1 | 73.1
COC(=O)Nc1cccc(C(=O)N(C)Cc2cccc(O)c2)c1 | -5.88
O=C(C1CCCCC1)N1CCN(Cc2nc(-c3ccco3)no2)CC1 | -1.01
CC(=O)NCCc1cc2nc(-c3ccncc3)ccn2n1 | 2.95

SMILES | cytotoxicity at 10 µM [%]
CC(=O)NCC(=O)N1CCc2[nH]c(-c3ccccc3)nc2C1 | -0.591
NC(=O)c1cnn2c1NCC(CNC1(c3ccccc3)CCC1)C2 (stereo unspecified) | -8.84
Cc1ccccc1NC(=O)N1CC[C@@H]2CN(CC(C)C)S(=O)(=O)[C@@H]2CC1 | -0.567
COCCOc1ccc(NC(=O)N2CCCC2c2ccsc2)cn1 (stereo unspecified) | -8.33
CC(CN1CCCC1=O)NC(=O)Nc1cccnc1-n1cccn1 (stereo unspecified) | -170
CN(Cc1ccco1)[C@@H]1CN(Cc2cnn(C)c2)[C@@H]2CCCO[C@H]12 | -75.8
CN1CCCN(CCCNC2CCc3cc4c(cc32)OCCO4)CC1 (stereo unspecified) | -3.68
Cc1cccc(NC(=O)N2CCN(Cc3nnc(C(C)C)o3)CC2)c1 | -1.02
Cc1ccccc1N1CCCN(C(=O)CN2C(=O)OC[C@@H]2C(C)C)CC1 | 4.02
Cc1ccc(NC(=O)N2CCCC2)c(OCC2CCCO2)c1 (stereo unspecified) | 6.36
Cc1nn(CC(F)F)c2c1c(C(F)F)cc(=O)n2CC(=O)O | 2.84
COc1cc(N2CCC(c3nccn3Cc3cccnc3)CC2)ncn1 | -4.4
O=c1cc2c(nn1CN1CCC(c3ccccc3)CC1)CCC2 | -8.49
Cc1cc(C)cc(NC(=O)N(CCC#N)CCCN(C)C)c1 | -49.3
Cc1cc(N2CCC(Cc3cccnc3)CC2)ncn1 | 1.96
Cc1cccnc1NC(=O)C1CCN(C(=O)C(C)C)CC1 | 6.7
CCc1nc(CN(C)C(=O)NCc2cccc(NC(C)=O)c2)cs1 | -3.71
COc1ccccc1CN(Cc1cccnc1)Cc1c[nH]c(C)n1 | 6.43
COc1cc(CNCC2CN(C3CC3)CCO2)cc(OC)c1 (stereo unspecified) | -24.3
Cc1nnc([C@]23COC[C@H]2CN(Cc2cnn(C)c2)C3)o1 | -3.77
Cc1cnn(C2CN(Cc3noc(-c4ccccc4)n3)C2)c1 | -1.52
CC(C)N(CC(N)=O)Cc1cccc(Br)c1 | -6.93
c1cnnc(N2CCCC(NCc3nc(-c4ccco4)no3)C2)c1 (stereo unspecified) | -20

SMILES | cytotoxicity at 10 µM [%]
CCn1c(CN(C)C)nnc1C1CCN(Cc2ccc(Cl)cc2)CC1 | 1.77
Cc1ccc(SC2CCCC2)c(C(=O)NCCO)c1 | -45.3
COCCCn1c(CN2CCSCC2)cnc1S(=O)(=O)C1CCCC1 | -3.89
CCc1cnc2c(c1NCc1cccc(OC)c1)c(=O)n(C)c(=O)n2C | 24.8
CC1CN(C)CCN1C(=O)c1cccn1Cc1cccnc1 (stereo unspecified) | -13.5
O=C1CO[C@H]2CN(S(=O)(=O)c3ccccc3)C[C@H]2N1CC1CCCCC1 | 3.36
CN(CCCSc1ccccc1)C(=O)Cn1ncc(N(C)C)cc1=O | 0.0227
CCN1CC(C(=O)N2CCc3cc(C(=O)N(C)C)n(C)c3C2)CCC1=O (stereo unspecified) | -48.1
Cn1cccc1CN1CCC2(CC1)CN(c1ncccn1)CCO2 | -4
O=C(CCc1ccc(Cl)s1)NCc1nnc2n1CCCCC2 | -6.1
CCOC(=O)C1CN(S(=O)(=O)C2CC2)Cc2ncn(CC)c21 (stereo unspecified) | 6.71
Cc1cc(CN2CCN(C(=O)NC(C)c3ccncc3)CC2)on1 (stereo unspecified) | -5.66
Cc1cccc(C)c1NCc1noc(C2CC2)n1 | -5.06
COc1ccc(CNC2CCCN(Cc3noc(C)n3)C2)cc1F (stereo unspecified) | -12.5
CC(C)c1nc(C2CCCN2C(=O)c2cnns2)no1 (stereo unspecified) | -6.8
CC(c1ccc(Cl)cc1)N1CCN(CCNS(C)(=O)=O)CC1 (stereo unspecified) | -15.3
Fc1ccc(N2CCC3(CC2)CC(OCc2cccnc2)CO3)cc1 (stereo unspecified) | 9.81
CC(C)c1cc(C(=O)N2CCCC2c2nc(-c3ccccc3)no2)[nH]n1 (stereo unspecified) | -4.5
FC(F)(F)Oc1cccc(CNC[C@H]2Cn3ccnc3CO2)c1 | 2.21
CCc1noc(C)c1C(=O)N1CCCCC1Cn1cc(C)cn1 (stereo unspecified) | 10.8
CSc1ccc(NCC(=O)NC(=O)NCC(F)(F)F)cc1F | -7.91
Cc1nnn2c1COCC(CNCc1nccs1)C2 (stereo unspecified) | -109
CCOCCN1CCN(C(C)c2nc(C3CC3)no2)CC1 (stereo unspecified) | -4.51

SMILES | cytotoxicity at 10 µM [%]
CC(C)Nc1nc(-c2ccccc2)nc2c1CCN(C(=O)C1CC1)CC2 | -108
O=C(NCCc1cccnc1)N1CCCC1c1ccsc1 (stereo unspecified) | -6.82
CCCc1noc(C2CC(=O)N(CCN(C)C)C2)n1 (stereo unspecified) | 5.48
O=C(c1ccc(Cl)o1)N1CCCC1c1nnc2n1CCCCC2 (stereo unspecified) | -4.52
COCC1CN(C(=O)CC2=CCCCC2)Cc2nnn(CC3CC3)c21 (stereo unspecified) | -116
CC(C)(NC(=O)c1cnc(C(C)(C)C)s1)C(N)=O | -4.04
O=C(C1SCCc2ccccc21)N1CCC(O)CC1 (stereo unspecified) | 0.0013
Cc1ccc(-c2nc(CN3CCn4c(C)nnc4C3)co2)cc1 | -8.03
Cc1nn(C(C)(C)C)c(C)c1C(=O)NCC1(C(N)=O)CCOCC1 | 3.28
CC(NC(=O)N(C)CCCOc1ccccc1)c1nncn1C (stereo unspecified) | -5.4
Cn1cc(I)c(C(=O)NC2CCCC2)n1 | 5.53
CCC[C@H]1CN(Cc2cscn2)C[C@@H]1NC(=O)C1(COC)CCC1 | -5.69
CNC(=O)CN1CCCC12CCN(C(=O)c1ccoc1)CC2 | 6.53
CC(=O)N1CCC2(CC1)CN(CC(C)C)CC21CCNC1=O (stereo unspecified) | -1.07
Cc1noc([C@@H]2C[C@H]3OCC[C@H]3N(Cc3ccoc3)C2)n1 | -71.4
COc1ccc(CCC2CCCN(C(=O)c3cnc(N)nc3C)C2)cc1 (stereo unspecified) | 1.14
Cc1csc(N2CCN(CC(=O)N3CCNC3=O)CC2C)n1 (stereo unspecified) | -12.4
COCCN1CCn2cc(CNC(=O)c3cnn(C)c3)nc2C1 | -3.09
c1ccc2c(c1)ccn2CCCNC1CCOC2(CCOCC2)C1 (stereo unspecified) | -7.04
